Shown are actives, neighbours in structure and some others; about 1.3% of the full set was active somewhere.
C-LANA FP: KSHV C-LANA DNA binding inhibition | inhibition, % at 9 µM | actives 0.078% (n = 340,000) | MBP-C-LANA/FAM-LBS DNA binding, fluorescence polarization | AID 504423;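 active = highest replicate inhibition at or above 60% at 9 µM, even if other replicates fall short; inactive = all replicates below 60% inhibition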
Cardiac RTF inh: cardiac RTF calcium desensitization. P19429+P45379. IANBD-labeled cardiac RTF, Ca2+ fluorescence. inhibition, % at 7.15 µM. actives 0.12% (n = 340,000);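 active = inhibition above the mean inhibition of all tested compounds plus 3 SD, cut at about 17% in these data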;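 also: assay run at fixed EC70 calcium of 1.6 mM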
Keap1-Nrf2 PPI: disrupts human Keap1 binding to Nrf2 peptide; actives 0.15% (n = 340,000); Keap1 Kelch-Nrf2 peptide fluorescence polarization, 1536-well; AID 504523; inhibition, % at 9.4 µM; in the data active = inhibition above about 12%; inconclusive = no clear call, values can overlap the other calls; inactive = below about 7.3%;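 also: human Keap1 Kelch domain with fluorescein labeled Nrf2 9mer peptide probe; higher means more block of Keap1 binding to Nrf2 peptide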
Target sequence (Q14145 whole entry, looked up, the tested form may be a part): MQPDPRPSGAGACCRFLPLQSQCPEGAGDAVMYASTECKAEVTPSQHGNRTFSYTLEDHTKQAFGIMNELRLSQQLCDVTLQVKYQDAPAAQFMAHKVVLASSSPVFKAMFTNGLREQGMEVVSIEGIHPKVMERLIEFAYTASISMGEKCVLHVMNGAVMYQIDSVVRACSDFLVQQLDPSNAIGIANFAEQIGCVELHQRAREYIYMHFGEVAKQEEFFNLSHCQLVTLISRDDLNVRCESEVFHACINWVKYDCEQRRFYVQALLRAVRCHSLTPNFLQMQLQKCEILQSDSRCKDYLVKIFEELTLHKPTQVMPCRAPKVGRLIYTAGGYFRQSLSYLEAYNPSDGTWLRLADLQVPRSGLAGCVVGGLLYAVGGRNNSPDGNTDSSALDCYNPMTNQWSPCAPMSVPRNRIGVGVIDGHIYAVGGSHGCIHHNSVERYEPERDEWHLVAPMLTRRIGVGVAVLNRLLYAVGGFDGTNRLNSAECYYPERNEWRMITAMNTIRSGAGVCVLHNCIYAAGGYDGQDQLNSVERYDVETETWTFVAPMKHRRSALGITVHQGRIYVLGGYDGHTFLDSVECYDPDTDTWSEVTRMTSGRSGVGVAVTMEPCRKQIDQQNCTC
CAL PDZ FP-1: CAL PDZ (human) peptide binding inhibition. purified CAL PDZ, TMR-peptide fluorescence polarization, 1 h. inhibition, % at 24.9 µM. actives 0.92% (n = 300,000). AID 602252;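 active = mean inhibition of at least 30% with at least half of replicates also reaching 30%; inconclusive = no clear call, values can overlap the other calls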
RTF Ca sens act: increases calcium sensitivity of human cardiac regulated thin filaments | P19429+P45379 | IANBD-labeled TnC RTF fluorescence at EC20 calcium; 0% EC20 calcium, 100% full calcium | activation, % at 7.2 µM | actives 0.24% (n = 340,000) | AID 493008;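 active = activation above the mean over all tested compounds plus 3 SD, cut at about 30% in these data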;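 also: rise in fluorescence read as greater calcium sensitivity of cardiac thin filaments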
CAL PDZ FP-2: human CAL PDZ-peptide interaction inhibition | Q9HD26 | purified CAL PDZ, TMR-peptide fluorescence polarization, 1 h | inhibition, % at 20 µM | actives 0.02% (n = 330,000) | AID 504414;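 active = highest replicate inhibition of at least 40%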
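Control set: unlabelled peptide and DMSO controls / Material: purified CerCALP PDZ construct / Timing: 1 h incubation at room temperature before polarization reading / Doses: 20 µM, one dose / Detection: fluorescence polarization (mP)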
A number is an active result; . = inactive; ? = inconclusive; / = not tested or not shown; + = active, no number.

SMILES	C-LANA FP	Cardiac RTF inh	Keap1-Nrf2 PPI	CAL PDZ FP-1	RTF Ca sens act	CAL PDZ FP-2
CCc1ccc(N(CC(=O)NC(C)(C)C)C(=O)CNC(=O)c2cccs2)cc1	.	.	.	.	.	.
COCc1nnc(NS(=O)(=O)c2c(C)cc(C)cc2C)s1	.	.	.	34.8	.	/
CCN(C(=O)COC(=O)c1ccc([N+](=O)[O-])o1)C1CCCCC1	.	.	.	125	.	.
O=C(NCCSc1ccccn1)c1ccc(Cl)cc1	.	.	.	.	.	.
CCc1noc(C)c1C(=O)N1CCN(S(=O)(=O)c2cccs2)CC1	.	.	.	50	.	.
O=C(NCCSc1ccccn1)c1ccc(Cl)cc1Cl	.	.	.	32.7	.	.
CC(C)(C)NC(=O)C1CC(=O)N(CCc2ccc(F)cc2)C1 (centres undefined)	.	.	.	.	.	/
COc1ccc(NC(=O)n2ncc3c(C)cccc32)cc1OC	.	.	.	.	.	.
Cc1nn(-c2ccccc2)c(C)c1NC(=O)COC(=O)C1CC(=O)N(CCc2ccccc2)C1 (centres undefined)	.	.	.	.	.	.
O=C(N1CCN(c2ncccn2)CC1)C12CC3CC(CC(C3)C1)C2	.	.	.	.	.	.
COCCCn1c(=O)c2sccc2n2c(CCCC(=O)NCc3ccc(F)cc3)nnc12	.	.	.	.	.	.
CCN(CC)C(=O)Cn1c(=O)n(C)c2ccccc21	.	.	.	.	.	.
COCCNC(=O)C(=O)NCCN1CCNCC1	.	.	.	87.6	.	.
CCN(C(=O)COC(=O)CCc1ccc(OC)cc1)c1c(N)n(Cc2ccccc2)c(=O)[nH]c1=O	.	.	.	44	.	.
CN(Cc1cccnc1)Cc1cn[nH]c1-c1ccc(-c2ccccc2)cc1	.	.	.	.	.	.
O=C(COc1ccc(F)cc1Br)N1CCN(S(=O)(=O)/C=C/c2ccccc2)CC1	.	.	.	54	.	.
Cn1cccc1/C=C1\SC(=Nc2ccccc2)NC1=O	.	.	.	/	.	.
CC(=O)N1CCC(=NNC(=O)c2cc3ccccc3cc2O)CC1	.	.	.	55	.	.
COc1ccc(-c2noc(-c3ccccc3C(=O)NCC3CCCO3)n2)cc1 (centres undefined)	.	.	.	70	.	.
CCOc1ccc(/C=C2\CCCc3c2nc2ccccc2c3C(=O)O)cc1OC	147.7	.	113.7	.	767.5	.
NS(=O)(=O)c1ccc(CNC(=O)/C=C/c2c(F)cccc2Cl)cc1	.	.	.	70	.	.
O=C(COc1ccccc1[N+](=O)[O-])Nc1cccc(C(=O)Nc2ccccc2C(=O)O)c1	.	.	.	.	.	.
O=C(N/N=C/c1ccccc1OC(=O)c1ccc2c(c1)OCO2)c1ccccc1	.	.	.	.	.	.
Cc1cc(C)n(CCOc2ccc(Br)cc2)n1	.	.	.	.	.	.
Cc1ccc2nc(-c3ccc(NC(=O)CSc4nc(N)cc(=O)[nH]4)cc3)sc2c1	.	.	.	54	.	.
SMILES	C-LANA FP	Cardiac RTF inh	Keap1-Nrf2 PPI	CAL PDZ FP-1	RTF Ca sens act	CAL PDZ FP-2
CC(=O)Nc1ccc(NC(=O)C(C)N(C)CC(=O)Nc2ccccc2Br)cc1 (centres undefined)	.	.	.	33.1	.	.
O=S(=O)([O-])C/C(=C\c1ccc(Cl)cc1)c1cc[n+](CCO)cc1	.	.	.	/	.	.
O=C(Nc1cc(Cl)ccn1)C1CCN(S(=O)(=O)c2cccs2)CC1	.	.	.	32.9	.	.
COc1cccc(/C=C2\SC(=S)N(CCC(=O)Nc3ccc(O)cc3)C2=O)c1	.	.	.	.	.	.
C/C(=N\NC(=O)c1ccc(Cn2cc(Br)cn2)o1)c1ccc(NC(=O)c2ccoc2C)cc1	.	.	.	.	.	.
COc1cccc(CN2CC(C(=O)NCCCc3ccncc3)CCC2=O)c1 (centres undefined)	.	.	.	.	.	.
O=C(O)c1cccc(S(=O)(=O)NNc2ccccc2C(F)(F)F)c1	.	.	.	+	.	.
COc1ccccc1N1CCN(C(=O)CCC(=O)Nc2nnc(C(C)C)s2)CC1	.	.	.	.	.	.
O=C(O)c1cc(Cl)ccc1-c1ccc(/C=C/c2cc(C(F)(F)F)[nH]c(=O)n2)o1	.	.	.	.	447.5	.
O=C(Nc1ccccc1N1CCOCC1)c1cccnc1	.	.	.	85	.	.
O=C(NCc1ccc(Cl)cc1)C1CCN(c2cnccn2)CC1	.	.	.	/	30.2	.

Screens as filed in PubChem.
